Compound in series [1]: COc1ccc2c(=O)c(C(=O)O)cn([C@@H]3O[C@H](CO)[C@@H](O)[C@H]3O)c2c1
As to the kind of experiment: (§1) Competitive inhibition of Trypanosoma cruzi glycosomal GAPDH assessed as increase in NAD+ Km by ITC method. An outline of the steps: (§2)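 Enzyme assays were run by isothermal titration calorimetry (ITC), probing the GAPDH NAD+ cosubstrate site and the active site. Affinity is reported as apparent Ki. Mode of inhibition was judged from how NAD+ and G3P KM and Vmax respond. Kinetic models were compared by second-order Akaike's information criterion.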

Compound in series [2]: COc1ccc2c(c1)c(=O)c(C(=O)O)cn2[C@@H]1O[C@H](CO)[C@@H](O)[C@H]1O
The description is as §1. In short, it runs like this: as §2

Compound in series [3]: Cc1ccc2c(=O)c(C(=O)O)cn([C@@H]3O[C@H](CO)[C@@H](O)[C@H]3O)c2c1
Described as §1. In short, it runs like this:
as §2

Compound in series [4]: Cc1ccc2c(c1)c(=O)c(C(=O)O)cn2[C@@H]1O[C@H](CO)[C@@H](O)[C@H]1O
The series is described as §1. In short, it runs like this: as §2

Compound in series [5]: O=C(O)c1cn([C@@H]2O[C@H](CO)[C@@H](O)[C@H]2O)c2cc(Br)ccc2c1=O
Described as §1. An outline of the steps: as §2

Compound in series [6]: O=C(O)c1cn([C@@H]2O[C@H](CO)[C@@H](O)[C@H]2O)c2ccc(Br)cc2c1=O
Described as §1. An outline of the steps:
as §2

Compound in series [7]: O=C(O)c1cn([C@@H]2O[C@H](CO)[C@@H](O)[C@H]2O)c2ccc(Cl)cc2c1=O
The description is as §1. An outline of the steps:
as §2

B1: Glyceraldehyde-3-phosphate dehydrogenase, glycosomal (Trypanosoma cruzi), P22513 (protein)
chain: MPIKVGINGFGRIGRMVFQALCEDGLLGTEIDVVAVVDMNTDAEYFAYQMRYDTVHGKFKYEVTTTKSSPSVAKDDTLVVNGHRILCVKAQRNPADLPWGKLGVEYVIESTGLFTAKAAAEGHLRGGARKVVISAPASGGAKTLVMGVNHHEYNPSEHHVVSNASCTTNCLAPIVHVLVKEGFGVQTGLMTTIHSYTATQKTVDGVSVKDWRGGRAAAVNIIPSTTGAAKAVGMVIPSTQGKLTGMSFRVPTPDVSVVDLTFTAARDTSIQEIDAALKRASKTYMKGILGYTDEELVSADFINDNRSSIYDSKATLQNNLPKERRFFKIVSWYDNEWGYSHRVVDLVRHMASKDRSARL
For B1, the Km in series [1] was 67.7 µM; in series [2] it was 47 µM; in series [3] it was 46.9 µM; in series [4], 48.5 µM; in series [5], 50 µM; in series [6], 62.6 µM. In addition, the Km in series [7] turned out to be 63.4 µM.

As usually defined, the Km is the concentration of substrate that gives half-maximal velocity.
